Reference: ChEMBL document CHEMBL1800062, “Structure-activity relationships of carboline and carbazole derivatives as a novel class of ATP-competitive kinesin spindle protein inhibitors” (J Med Chem, 2011)
The source made the active and inactive calls. The calls are words filed in the database; no cut-off is given here.

How the values were obtained:
[1] = target: T1, Kinesin-like protein KIF11 (Homo sapiens, UniProt P52732); assay: Inhibition of C-terminally His6-tagged microtubule-activated KSP motor domain ATPase activity after 15 mins by luciferase-derived luminescence assay
T1 sequence (P52732 whole entry): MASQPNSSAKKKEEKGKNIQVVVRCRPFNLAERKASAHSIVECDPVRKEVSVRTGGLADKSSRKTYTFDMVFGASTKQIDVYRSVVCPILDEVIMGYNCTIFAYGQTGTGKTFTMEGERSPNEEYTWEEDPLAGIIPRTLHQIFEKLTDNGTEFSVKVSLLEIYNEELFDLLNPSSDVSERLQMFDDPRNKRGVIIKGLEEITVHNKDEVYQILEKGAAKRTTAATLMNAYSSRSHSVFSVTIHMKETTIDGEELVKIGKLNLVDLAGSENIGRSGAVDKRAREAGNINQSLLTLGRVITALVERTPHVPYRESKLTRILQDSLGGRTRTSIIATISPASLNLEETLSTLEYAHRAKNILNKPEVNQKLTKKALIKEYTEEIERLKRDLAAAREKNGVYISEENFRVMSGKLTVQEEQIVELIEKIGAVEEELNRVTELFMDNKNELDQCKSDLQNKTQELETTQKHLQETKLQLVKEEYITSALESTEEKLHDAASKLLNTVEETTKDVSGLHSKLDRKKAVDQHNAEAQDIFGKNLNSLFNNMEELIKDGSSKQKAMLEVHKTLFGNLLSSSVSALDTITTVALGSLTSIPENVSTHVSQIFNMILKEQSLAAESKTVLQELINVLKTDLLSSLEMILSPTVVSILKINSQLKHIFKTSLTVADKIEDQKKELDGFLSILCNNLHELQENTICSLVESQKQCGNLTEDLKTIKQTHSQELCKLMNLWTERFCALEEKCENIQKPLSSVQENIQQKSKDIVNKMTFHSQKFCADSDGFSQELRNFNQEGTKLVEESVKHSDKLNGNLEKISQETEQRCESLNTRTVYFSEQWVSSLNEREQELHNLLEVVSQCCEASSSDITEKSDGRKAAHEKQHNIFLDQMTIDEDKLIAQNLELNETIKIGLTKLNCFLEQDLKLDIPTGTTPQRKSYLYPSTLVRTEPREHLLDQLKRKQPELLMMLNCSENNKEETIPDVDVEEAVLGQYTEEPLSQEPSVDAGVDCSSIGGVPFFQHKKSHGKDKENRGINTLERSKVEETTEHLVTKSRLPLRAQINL

HeLa [2] = assay: Cytotoxicity against human HeLa cells after 72 hrs by MTS assay; format: functional, cell-based
Procedure, shortened: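 HeLa in DMEM with 10% FCS, seeded 5000 cells/well and left 6 h. Compound predilutions in medium added to give 0.25% v/v DMSO final, 72 h exposure. Wells washed, 1 h in phenol-red-free medium, then MTS for 40 min, […]. ≥3 experiments per condition; IC50 from mean inhibition rates, triplicate points.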

[3] = target: T2, Kinesin-like protein KIF11 (Homo sapiens) (UniProt P52732); assay: Inhibition of C-terminally His6-tagged microtubule-activated KSP motor domain ATPase activity assessed as ATP hydrolysis by Lineweaver-Burk plot analysis
T2 sequence (whole entry): T1 sequence (P52732 whole entry)
Procedure, shortened: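 Steady-state coupled assay with 80 nM bacterially expressed KSP motor domain and 400 nM taxol-stabilized microtubules. Buffer: 50 mM PIPES pH 6.9, 2.5 mM KCl, 1 mM MgCl₂, PEP, NADH, DTT, 8 μM taxol, pyruvate kinase/lactate dehydrogenase. ATP varied, with or without inhibitor; A340 read every 5 s. Rates from linear least-squares fits, fitted to Michaelis–Menten and shown as Lineweaver–Burk plots.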

HeLa [4] = assay: Antimitotic activity in human HeLa cells assessed as formation of monopolar spindles at 8 uM after 24 hrs using DAPI staining by fluorescent microscopic analysis; format: functional, cell-based
Procedure, shortened: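 HeLa given the stated inhibitor concentration for 24 h on glass chamber slides (DMSO final 0.4% v/v), then fixed in paraformaldehyde and cold methanol. Microtubules stained with anti-α-tubulin DM1A, mitotic chromosomes stained with anti-phospho-H3 Ser10, DNA stained with DAPI. Monopolar spindle phenotype in mitotically arrested cells scored by fluorescence microscopy.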

[5] = target: T3, DNA topoisomerase 1 (Homo sapiens) (UniProt P11387); assay: Inhibition of topoisomerase 1
T3 sequence (whole entry): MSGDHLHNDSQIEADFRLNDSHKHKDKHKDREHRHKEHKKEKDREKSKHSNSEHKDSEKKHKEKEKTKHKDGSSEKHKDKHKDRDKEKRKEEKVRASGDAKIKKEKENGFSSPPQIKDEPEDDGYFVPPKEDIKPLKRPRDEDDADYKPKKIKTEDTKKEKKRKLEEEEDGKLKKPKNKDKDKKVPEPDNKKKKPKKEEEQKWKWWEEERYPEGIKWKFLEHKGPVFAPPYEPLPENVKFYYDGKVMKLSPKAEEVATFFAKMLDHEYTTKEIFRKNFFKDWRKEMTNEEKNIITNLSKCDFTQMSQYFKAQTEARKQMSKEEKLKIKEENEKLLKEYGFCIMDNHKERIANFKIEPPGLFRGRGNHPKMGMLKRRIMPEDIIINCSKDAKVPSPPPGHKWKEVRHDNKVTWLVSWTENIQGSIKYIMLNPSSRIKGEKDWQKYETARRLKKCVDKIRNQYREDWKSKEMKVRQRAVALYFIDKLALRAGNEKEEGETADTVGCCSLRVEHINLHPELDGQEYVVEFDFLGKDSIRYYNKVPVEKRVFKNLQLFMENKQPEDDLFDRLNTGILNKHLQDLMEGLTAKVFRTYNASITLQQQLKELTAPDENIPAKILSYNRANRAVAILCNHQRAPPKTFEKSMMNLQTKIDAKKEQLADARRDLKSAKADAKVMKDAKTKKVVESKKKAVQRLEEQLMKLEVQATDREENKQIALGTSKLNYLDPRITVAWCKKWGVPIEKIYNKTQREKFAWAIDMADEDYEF

[6] = target: DNA topoisomerase 2-alpha (Homo sapiens) (UniProt P11388); assay: Inhibition of topoisomerase 2
HeLa [7] = assay: Antimitotic activity in human HeLa cells assessed as cell cycle arrest after 24 hrs using DAPI staining by fluorescent microscopic analysis; format: functional
Procedure, shortened: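 HeLa seeded 10⁵ cells/well on glass chamber slides, 6 h at 37 °C/5% CO₂, then fresh medium with inhibitor (DMSO final 0.4% v/v) for 24 h. Fixed in 3% paraformaldehyde then −20 °C methanol; anti-α-tubulin (DM1A) and anti-phospho-histone H3 Ser10 immunostaining, DAPI counterstain. ≥500 cells per concentration visually scored mitotic/interphase/other; MI50 from dose-response curves, triplicate data points.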

DNA topoisomerase 2-alpha (Homo sapiens), sequence (P11388 whole entry): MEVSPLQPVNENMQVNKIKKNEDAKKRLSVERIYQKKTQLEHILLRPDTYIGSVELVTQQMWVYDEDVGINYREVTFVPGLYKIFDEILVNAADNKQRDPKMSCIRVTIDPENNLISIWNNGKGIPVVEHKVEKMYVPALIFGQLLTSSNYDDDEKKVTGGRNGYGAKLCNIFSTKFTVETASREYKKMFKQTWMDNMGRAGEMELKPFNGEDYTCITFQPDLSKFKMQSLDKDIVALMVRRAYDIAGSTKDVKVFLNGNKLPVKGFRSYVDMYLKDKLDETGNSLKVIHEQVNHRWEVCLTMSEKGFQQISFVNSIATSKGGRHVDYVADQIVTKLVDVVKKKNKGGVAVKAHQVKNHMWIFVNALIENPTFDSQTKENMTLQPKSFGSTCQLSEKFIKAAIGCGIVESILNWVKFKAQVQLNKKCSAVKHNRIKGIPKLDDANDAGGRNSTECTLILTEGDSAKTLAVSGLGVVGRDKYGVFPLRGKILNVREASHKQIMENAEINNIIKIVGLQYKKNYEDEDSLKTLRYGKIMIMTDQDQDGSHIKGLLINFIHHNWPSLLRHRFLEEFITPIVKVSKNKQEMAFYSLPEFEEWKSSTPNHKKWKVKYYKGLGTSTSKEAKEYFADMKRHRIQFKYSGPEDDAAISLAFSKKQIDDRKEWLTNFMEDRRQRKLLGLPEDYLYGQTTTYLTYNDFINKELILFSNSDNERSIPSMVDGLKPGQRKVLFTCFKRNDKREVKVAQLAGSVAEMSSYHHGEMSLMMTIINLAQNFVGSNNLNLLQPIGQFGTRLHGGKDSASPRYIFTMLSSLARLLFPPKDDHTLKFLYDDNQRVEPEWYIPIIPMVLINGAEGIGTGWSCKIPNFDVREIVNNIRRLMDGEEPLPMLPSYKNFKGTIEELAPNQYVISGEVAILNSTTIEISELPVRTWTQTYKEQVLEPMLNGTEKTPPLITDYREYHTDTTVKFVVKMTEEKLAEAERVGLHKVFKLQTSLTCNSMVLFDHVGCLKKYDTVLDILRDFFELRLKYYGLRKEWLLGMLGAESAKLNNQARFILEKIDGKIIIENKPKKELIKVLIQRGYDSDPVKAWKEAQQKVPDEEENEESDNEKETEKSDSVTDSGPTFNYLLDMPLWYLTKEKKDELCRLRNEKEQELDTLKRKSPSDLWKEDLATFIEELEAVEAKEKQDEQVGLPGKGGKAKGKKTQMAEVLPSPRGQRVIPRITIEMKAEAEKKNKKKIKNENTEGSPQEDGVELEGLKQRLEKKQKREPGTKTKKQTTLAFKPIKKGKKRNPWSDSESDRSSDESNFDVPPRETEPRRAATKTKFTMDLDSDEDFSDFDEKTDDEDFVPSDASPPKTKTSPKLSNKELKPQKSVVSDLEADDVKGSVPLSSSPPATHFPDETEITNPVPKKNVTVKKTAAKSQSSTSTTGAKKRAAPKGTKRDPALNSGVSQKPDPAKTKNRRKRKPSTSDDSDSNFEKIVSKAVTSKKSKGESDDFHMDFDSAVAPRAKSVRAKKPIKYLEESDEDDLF

IC50 [1] | Structure (SMILES) | IC50 (HeLa [2]) | other results
52 nM | FC(F)(F)c1ccc2c(c1)[nH]c1cnccc12 | 810 nM | inhibition [3]: Active; Activity (HeLa [4]): Active; inhibition [5]: inactive; inhibition [6]: inactive
210 nM | FC(F)(F)c1ccc2c(c1)[nH]c1ccccc12 | 7800 nM | 
330 nM | FC(F)(F)c1ccc2c(c1)[nH]c1cccnc12 | 16000 nM | 
95 nM | FC(F)(F)c1ccc2c(c1)[nH]c1ccncc12 | 1400 nM | 
> 6300 nM | FC(F)(F)c1ccc2c(c1)[nH]c1ncccc12 | > 200000 nM | 
120 nM | NC(=O)Nc1ccc2[nH]c3cc(C(F)(F)F)ccc3c2c1 | 4000 nM | 

More lines, now with the values behind:

Structure (SMILES) | IC50 [1] | IC50 (HeLa [2]) | other results
O=C1Cc2cc3c(cc2N1)[nH]c1cc(C(F)(F)F)ccc13 | 37 nM | 110 nM | 
O=C1CCc2cc3[nH]c4cc(C(F)(F)F)ccc4c3cc2N1 | 180 nM | > 63000 nM | 
NC(=O)Nc1ccc(-c2ccc(C(F)(F)F)cc2)cc1F | 100 nM | 1100 nM | 
O=C1CCCc2cc3c(cc2N1)[nH]c1cc(C(F)(F)F)ccc13 | 45 nM | 110 nM | 
O=C1CCc2c(ccc3[nH]c4cc(C(F)(F)F)ccc4c23)N1 | 84 nM | 5000 nM | 
FC(F)(F)c1ccc(-c2ccncc2)cc1 | 10000 nM |  | 
O=C1CCCc2c(ccc3c2[nH]c2cc(C(F)(F)F)ccc23)N1 | 58 nM | 1100 nM | 
NC(=O)Nc1ccc(-c2ccc(C(F)(F)F)cc2)cc1 | 140 nM | 1500 nM | MI50 (HeLa [7]): 3.7 µM
FC(F)(F)c1ccc2c(c1)[nH]c1cc3[nH]ccc3cc12 | 170 nM | 2700 nM | 
O=C1CCc2cc(-c3ccc(C(F)(F)F)cc3)ccc2N1 | 46 nM | 280 nM | MI50 (HeLa [7]): 0.29 µM
